The test system of data set [1] is HeLa. Nature of the data set: Drug level in human HeLa cells at 10 uM after 12 to 14 hrs flow cytometry. Format: ADME, cell-based. The method, boiled down:
(§1)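 Cells at 1.33×10^5 cells/mL grown 24 h, medium replaced, polyamide added at 0, 0.4, 2 or 10 μM final, 12-14 h at 37°C, 5% CO2. Washed, resuspended in HBSS at 5×10^5 cells/mL. 10,000 cells per sample read in the fluorescein channel. Fluorophores per cell interpolated from a linear curve of the five highest Rainbow bead peaks, then divided by a modeled nuclear volume of 1×10^-12 L (cylinder, radius 10 µm, height 5 µm).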

Data set [2] can be described thus: Binding affinity to DNA 5'WTWCGW3' sequence. The method, boiled down:
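Labeled DNA equilibrated with polyamide 14-16 h at 22°C in 10 mM Tris-HCl, 10 mM KCl, 10 mM MgCl2, 5 mM CaCl2, pH 7.0, then cleaved with DNase I. Binding isotherms built from normalized theta values.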

Data set [3] deals with U-251. In words: Induction of nuclear localization in human U251 cells at 2 uM after 12 to 14 hrs by confocal laser scanning microscopy. The class given is functional, cell-based. The procedure, abridged: (§2)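 Live cells were incubated 12-14 h at 37°C, 5% CO2 with 2 µM polyamide and imaged directly by confocal microscopy with fluorescein filters. Nuclear staining was scored qualitatively against medium fluorescence; a positive score means nuclear signal exceeds that of the medium.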

The test system of data set [4] is U-251. Nature of the data set: Cytotoxicity against human U251 cells assessed as cell viability by trypan blue assay. The class given is functional. The procedure, abridged:
(§3)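 Following 12-14 h polyamide exposure (0, 0.4, 2 or 10 μM final) at 37°C, 5% CO2, cells were trypsinized, pelleted and resuspended in HBSS (no Mg2+/Ca2+, 2.5 mg/mL BSA, 10 mM HEPES, pH 7.0-7.2). Viability was checked by trypan blue staining before flow cytometry.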

Data set [5] is described as follows: Drug uptake in nucleus of human HeLa cells at 2 uM after 12 to 14 hrs by confocal microscopy in presence of calf thymus DNA. Format: ADME, cell-based. The procedure, abridged:
(§4)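 Cells grown 24 h in glass-bottom dishes, then given 2 µM polyamide in fresh medium for 12-14 h at 37°C, 5% CO2, and imaged live with a 40× oil objective using fluorescein filters. Calibration standards were polyamide serial dilutions in medium with 500 μM bp sonicated calf thymus DNA. Nuclear concentration was interpolated from the linear calibration curve. At least three images per condition, at least ten cells per image; cell cycles unsynchronized.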

The test system of the next data set is DNA. In words: Binding affinity to calf thymus DNA at 2 uM assessed as fluorescence enhancement by steady-state fluorimetry relative to control. Format: nucleic-acid assay. The conditions noted are these: Bos taurus. The method, boiled down:
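Sonicated calf thymus DNA serially diluted in supplemented medium (0 to 1000 μM bp), polyamide at 2 μM final. Excitation 490 nm, emission scanned 500-650 nm, 2 nm slits, room temperature. Enhancement taken as the DNA-bound fluorescence relative to the DNA-free emission.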

The subject of data set [6] is HeLa. Nature of the data set: Cytotoxicity against human HeLa cells assessed as cell viability by trypan blue assay. Format: functional. The method, boiled down: as §3
Data set [7] concerns HeLa. In words: Drug level in human HeLa cells at 2 uM after 12 to 14 hrs flow cytometry. Format: ADME, cell-based. The procedure, abridged: as §1
Data set [8] has as its system U-251. In words: Drug level in human U251 cells at 10 uM after 12 to 14 hrs flow cytometry. Format: ADME, cell-based. The settings on record: u-251, 10 µM. The method, boiled down: as §1
The subject of data set [9] is HeLa. In words: Drug level in human HeLa cells at 0.4 uM after 12 to 14 hrs flow cytometry. Format: ADME, cell-based. The method, boiled down: as §1
Data set [10] concerns U-251. In words: Drug level in human U251 cells at 0.4 uM after 12 to 14 hrs flow cytometry. Format: ADME, cell-based. The conditions noted are these: u-251, 0.4 µM. The method, boiled down:
as §1

For data set [11], the system named is HeLa. Nature of the data set: Inhibition of VEGF expression in human HeLa cells by quantitative RT-PCR. The class given is functional, cell-based.
The nature of data set [12]: Drug uptake in nucleus of human U251 cells at 2 uM after 12 to 14 hrs by confocal microscopy in presence of calf thymus DNA. Format: ADME, cell-based. The conditions noted are these: u-251, 2 µM. The procedure, abridged:
as §4

In data set [13] the test system is HeLa. In words: Induction of nuclear localization in human HeLa cells at 2 uM after 12 to 14 hrs by confocal laser scanning microscopy. Format: functional, cell-based. The procedure, abridged: as §2
The subject of data set [14] is U-251. In words: Drug level in human U251 cells at 2 uM after 12 to 14 hrs flow cytometry. The settings on record: u-251, 2 µM. The class given is ADME, cell-based. The procedure, abridged:
as §1

The source made the active and inactive calls. No cut-off for these calls is given here.

For the molecule `Cn1cc(NC(=O)c2cc(NC(=O)c3nc(NC(=O)c4cc(NC(=O)[C@H](N)CCNC(=O)c5nc(NC(=O)c6cc(NC(=O)c7cc(NC(=O)c8sccc8Cl)cn7C)cn6C)cn5C)cn4C)cn3C)cn2C)cc1C(=O)NCCC(=O)NCCCNC(=S)Nc1ccc(-c2c3ccc(=O)cc-3oc3cc(O)ccc23)c(C(=O)O)c1`, the Drug uptake in the data set with HeLa [1] stood at 0.2 µM; in data set [5], 0.5 µM; with HeLa [7], 0.09 µM; with U-251 [8], 0.84 µM; in the data set with HeLa [9] it was 0.02 µM; in the data set with U-251 [10] it was 0.09 µM. In addition, the Drug uptake was 1.6 µM in data set [12] and 0.34 µM in the data set on U-251 [14]. This molecule also showed a Ka in data set [2] of 3.8 ×10⁹ /M. Besides, the outcome with U-251 [3], in the data set on HeLa [11] and with HeLa [13] was Active. Moreover, the Activity in the data set on U-251 [4] and in the data set on HeLa [6] was >95% each time. Further, the fold change (FC) in the data set with DNA amounted to 14.

For the origin of these results see ChEMBL document CHEMBL1151777, “Quantitating the concentration of Py-Im polyamide-fluorescein conjugates in live cells” (Bioorg Med Chem Lett, 2008).
